Active and inactive are the calls of the source. The calls are words filed in the database; no cut-off is given here.
Legend:
[1] = Antioxidant activity assessed as inhibition of H2O2-induced hydroxyl radical formation by EPR spectroscopic analysis in presence of Fe2+; type: functional
How it was run: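 Hydroxyl radicals came from a Fenton reaction: H2O2 (10 mM), FeSO4·7H2O (10 mM) and DMPO spin trap (40 mM), with peptide at 1−1000 μM. Samples were diluted in 15 mM phosphate buffer, pH 7.4, and read immediately by EPR. The spin-adduct signal was integrated.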

[2] = Antioxidant activity assessed as inhibition of H2O2-induced ROS production by DCFH assay; type: functional
How it was run: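 DCFH oxidation assay: H2O2 (0.5 mM) was incubated with DCFH with or without the test agent, and the DCF formed was read fluorometrically. Free His and Trolox served as controls.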

[3] = Cellular uptake in intracellular vesicle of rat L6 cells at 10 uM after 4 hrs by WGA/Hoechst staining-based confocal fluorescent microscopic analysis; type: ADME, cell-based; settings: l6, 4 h
How it was run: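 Live L6 myotubes on glass-bottom dishes were given NBD-labelled peptide (10 μM) for 4 h in medium with 1% FBS, then washed. Nuclei were stained with Hoechst and membranes with Alexa Fluor-WGA. Imaging was by confocal microscopy at 37 °C.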

[4] = Induction of self-assembly of the compound in DMSO at 1 uM by fluorescence spectroscopic analysis; type: physicochemical
How it was run: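 Self-assembly of NBD-labelled peptide (1 μM) in 1:1 DMSO/MES (25 mM, pH 6.6) was followed as fluorescence decrease over time.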

[5] = system: L6; assay: Antiapoptotic activity in rat L6 cells assessed as suppression of 23.5 mM D-glucose-induced JNK-46 phosphorylation at 2 mM after 30 mins by Western blot analysis; type: functional, cell-based
[6] = system: L6; assay: Antiapoptotic activity in rat L6 cells assessed as suppression of 23.5 mM D-glucose-induced JNK-54 phosphorylation at 2 mM after 30 mins by Western blot analysis; type: functional, cell-based
[7] = system: L6; assay: Antioxidant activity in rat L6 cells assessed as trolox equivalents of ABTS free radical scavenging activity at 2 mM after 2 hrs by ELISA reader analysis in presence of 23.5 mM D-glucose; type: functional, cell-based
How it was run: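 L6 myotubes in αMEM with 2% FCS and 5.5 or 23.5 mM glucose were treated with peptide (25 μM, 12 h) or ALA (2 mM, 2 h), vehicle 0.1% DMSO. Cells were lysed (Tris pH 7.5, NaCl, NP-40) through three freeze-thaw cycles and centrifuged. Lysates were assayed for metmyoglobin/H2O2-driven ABTS•+ formation. Results are Trolox equivalents per mg protein from a Trolox standard curve, with protein by Bradford.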

[8] = system: L6; assay: Cytoprotective activity in rat L6 cells assessed as increase in glucose oxidase-reduced cell survival at 2 mM incubated for 30 mins prior to glucose oxidase challenge measured after 5 hrs by MTT assay in presence of 23.5 mM D-glucose; type: functional, cell-based
How it was run: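 L6 myotubes were kept 7 days in 23.5 mM glucose. They were pretreated with peptide (25 μM, 12 h) or ALA (2 mM, 30 min), vehicle 0.1% DMSO, at 37 °C. Glucose oxidase (50 mU mL−1) was then added for 5 h to generate H2O2. Viability was read by MTT.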

[9] = system: L6; assay: Effect on total GLUT4 level in rat L6 cells at 2 mM after 30 mins by Western blotting analysis; type: functional, cell-based
[10] = system: L6; assay: Effect on total GLUT1 level in rat L6 cells at 2 mM after 30 mins by Western blotting analysis; type: functional, cell-based
[11] = system: L6; assay: Effect on human myc epitope-tagged total GLUT4 level overexpressed in rat L6 cells at 2 mM after 30 mins by Western blotting analysis; type: functional, cell-based
How it was run: (§1)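 Whole-cell lysates of GLUT1myc- or GLUT4myc-overexpressing L6 myotubes were made after the same treatments as in the surface assay. Western blots were run for total transporter content.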

[12] = system: L6; assay: Effect on human myc epitope-tagged total GLUT1 level overexpressed in rat L6 cells at 2 mM after 30 mins by Western blotting analysis; type: functional, cell-based; how it was run: as §1
[13] = molecular target: T1, Solute carrier family 2, facilitated glucose transporter member 1 (Homo sapiens) (UniProt P11166); assay: Induction of human myc epitope-tagged GLUT1 translocation to plasma membrane overexpressed in rat L6 cells at 2 mM after 30 mins by immunocolorimetric analysis in presence of 23.5 mM D-glucose; type: cell-based
T1 sequence (whole entry): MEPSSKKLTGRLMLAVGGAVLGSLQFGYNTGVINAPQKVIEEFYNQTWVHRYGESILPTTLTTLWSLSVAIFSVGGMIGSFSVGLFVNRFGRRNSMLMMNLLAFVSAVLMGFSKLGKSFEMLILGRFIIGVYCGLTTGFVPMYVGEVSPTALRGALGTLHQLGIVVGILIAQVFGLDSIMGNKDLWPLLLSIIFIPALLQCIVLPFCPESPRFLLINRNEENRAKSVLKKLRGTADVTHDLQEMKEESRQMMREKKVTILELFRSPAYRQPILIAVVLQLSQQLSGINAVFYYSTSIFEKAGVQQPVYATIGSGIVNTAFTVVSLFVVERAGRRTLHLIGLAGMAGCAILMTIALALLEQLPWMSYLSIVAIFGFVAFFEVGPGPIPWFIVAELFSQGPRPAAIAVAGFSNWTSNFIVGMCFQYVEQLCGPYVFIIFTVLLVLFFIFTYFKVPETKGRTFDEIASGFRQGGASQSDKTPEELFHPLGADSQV
How it was run: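 L6 myotubes overexpressing GLUT1myc or GLUT4myc were held 9 h in serum-free αMEM with 0.5% BSA and 23.5 mM glucose. They received peptide (25 μM) or 0.1% DMSO over the last 8 h, and insulin (100 nM) or ALA (2 mM) over the last 30 min. Live cells were labelled with anti-c-Myc (1:200) and fixed in 3% formaldehyde. HRP anti-rabbit IgG (1:2000) and OPD were added, and absorbance was read at 492 nm.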

[14] = system: L6; assay: Antihyperglycemic activity in rat L6 cells assessed as increase in [3H]dGlc uptake at 25 uM after 30 mins by liquid scintillation counting analysis; type: functional, cell-based
[15] = system: L6; assay: Antihyperglycemic activity in rat L6 cells assessed as increase in [3H]dGlc uptake at 2 mM after 30 mins by liquid scintillation counting analysis; type: functional, cell-based
How it was run: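 Differentiated L6 myotubes were preincubated 24 h in αMEM with 2% FCS and 5.5 or 23.5 mM D-glucose, then switched to FCS-free medium with 0.5% BSA 4 h before the assay. Peptide was given for 12 h or ALA for 30 min, vehicle 0.1% DMSO. After PBS rinses, cells took up 0.1 mM dGlc plus [3H]dGlc (1.3 μCi mL−1) for 5 min at room temperature. Cells were lysed in 0.1% SDS and counted by scintillation. Uptake is expressed as % of the DMSO basal rate.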

N[C@@H](Cc1c[nH]cn1)C(=O)O [HISTIDINE]
EC50 [1]: 100 µM
EC50 [2]: 6 µM

Cc1c(C)c2c(c(C)c1O)CCC(C)(C(=O)O)O2 (configuration not stated) [TROLOX]
EC50 [2]: 0.35 µM

O=C1N[C@H](CCCCNc2ccc([N+](=O)[O-])c3nonc23)C(=O)N[C@@H](Cc2c[nH]cn2)C(=O)N[C@H](Cc2c[nH]c3ccccc23)C(=O)N[C@@H](Cc2c[nH]c3ccccc23)C(=O)N[C@H](Cc2c[nH]cn2)C(=O)N[C@@H](Cc2c[nH]cn2)C(=O)N[C@H](Cc2c[nH]cn2)C(=O)N[C@H]1Cc1c[nH]cn1
Drug uptake [3]: Active
Activity [4]: Active
EC50 [2]: 0.3 µM

O=C(O)CCCCC1CCSS1 (configuration not stated)
Activity [5]: Active
Activity [6]: Active
Activity [7]: Active
Activity [8]: Active
Activity [9]: inactive
Activity [10]: inactive
Activity [11]: inactive
Activity [12]: inactive
Activity [13]: Active
Activity [14]: inactive
Activity [15]: Active

— ChEMBL document CHEMBL2439985, “Multifunctional cyclic D,L-α-peptide architectures stimulate non-insulin dependent glucose uptake in skeletal muscle cells and protect them against oxidative stress” (J Med Chem, 2013)
